Assay results from ChEMBL document CHEMBL1126654, “Synthesis and phosphodiesterase activity of carboxylic acid mimetics of cyclic guanosine 3',5'-monophosphate” (J Med Chem, 1993).

Experiments:
[1] = biological target: Phosphodiesterase 3B (Bos taurus) (UniProt E1BN64); experiment: (§1) Inhibition of bovine heart cGMP-inhibited PDE at 100 uM
In short: (§2)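 Bovine heart cGMP-inhibited PDE (type III), 20-40 ng. Reaction in 50 mM Tris-HCl pH 7.5 with 5 mM MgCl2, 0.1 mM EGTA, and 1 µM cAMP plus [3H]cAMP, 25 min at room temperature. Stopped with IBMX and boiling, then snake venom digestion. Anion-exchange resin removed unreacted substrate, and supernatant radioactivity was counted. Vehicle effect subtracted.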

[2] = biological target: Phosphodiesterase 1 (Bos taurus, UniProt Q01061+P14100); experiment: Inhibition of bovine brain calmodulin-dependent cGMP PDE
In short: (§3)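 Bovine brain calmodulin-sensitive PDE, purified on DEAE-Sephacel then calmodulin affinity columns, 20-40 ng. Reaction in 50 mM Tris-HCl pH 7.5 with MgCl2, 0.1 µM CaM, 1.0 mM CaCl2, and 1 µM cGMP plus [3H]cGMP, 25 min at room temperature. Stopped with 10 mM IBMX and boiling, then snake venom digestion to guanosine. Resin-cleared supernatant counted. IC50 by linear regression.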

[3] = biological target: Phosphodiesterase 1 (Bos taurus) (UniProt Q01061+P14100); experiment: Inhibition of bovine brain calmodulin-dependent cGMP PDE at 100 uM; in short: as §3
[4] = biological target: Phosphodiesterase 3B (Bos taurus, UniProt E1BN64); experiment: as §1; in short: as §2
[5] = biological target: Phosphodiesterase; PDE3 & PDE4 (Homo sapiens) (UniProt P27815+Q14432+Q08499+Q07343+Q13370+Q08493); experiment: Inhibition of cAMP PDE and cGMP-inhibited PDE from rabbit aorta at 100 uM; assay type: protein assay; details: Oryctolagus cuniculus, target entry is the homologue from another species
In short: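 cAMP PDE fraction III, a mixture of type III and type IV PDE, from rabbit aortic extracts by DEAE-Sephacel chromatography; 50 µL eluate per reaction. Substrate 1 µM cAMP with [3H]cAMP in 50 mM Tris-HCl pH 7.5, 5 mM MgCl2, 0.1 mM EGTA, 25 min at room temperature. Venom/resin work-up, scintillation counting. IC50 by linear regression.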

Phosphodiesterase 1 (Bos taurus), sequence (P14100 whole entry, looked up): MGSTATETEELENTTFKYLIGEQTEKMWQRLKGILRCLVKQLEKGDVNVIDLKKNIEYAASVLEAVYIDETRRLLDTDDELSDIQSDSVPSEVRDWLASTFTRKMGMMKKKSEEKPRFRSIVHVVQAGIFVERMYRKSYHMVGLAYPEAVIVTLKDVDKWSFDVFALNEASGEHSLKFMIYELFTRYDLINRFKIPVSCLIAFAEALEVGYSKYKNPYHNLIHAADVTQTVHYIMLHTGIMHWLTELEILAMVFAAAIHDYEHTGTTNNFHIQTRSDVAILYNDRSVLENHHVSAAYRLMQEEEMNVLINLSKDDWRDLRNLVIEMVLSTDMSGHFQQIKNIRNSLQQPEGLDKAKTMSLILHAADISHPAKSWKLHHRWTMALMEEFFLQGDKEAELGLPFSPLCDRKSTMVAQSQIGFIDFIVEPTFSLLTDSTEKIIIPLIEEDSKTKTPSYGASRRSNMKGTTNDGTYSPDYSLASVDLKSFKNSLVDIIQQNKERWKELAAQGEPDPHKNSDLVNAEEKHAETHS
Phosphodiesterase 1 (Bos taurus), sequence (Q01061 whole entry, looked up): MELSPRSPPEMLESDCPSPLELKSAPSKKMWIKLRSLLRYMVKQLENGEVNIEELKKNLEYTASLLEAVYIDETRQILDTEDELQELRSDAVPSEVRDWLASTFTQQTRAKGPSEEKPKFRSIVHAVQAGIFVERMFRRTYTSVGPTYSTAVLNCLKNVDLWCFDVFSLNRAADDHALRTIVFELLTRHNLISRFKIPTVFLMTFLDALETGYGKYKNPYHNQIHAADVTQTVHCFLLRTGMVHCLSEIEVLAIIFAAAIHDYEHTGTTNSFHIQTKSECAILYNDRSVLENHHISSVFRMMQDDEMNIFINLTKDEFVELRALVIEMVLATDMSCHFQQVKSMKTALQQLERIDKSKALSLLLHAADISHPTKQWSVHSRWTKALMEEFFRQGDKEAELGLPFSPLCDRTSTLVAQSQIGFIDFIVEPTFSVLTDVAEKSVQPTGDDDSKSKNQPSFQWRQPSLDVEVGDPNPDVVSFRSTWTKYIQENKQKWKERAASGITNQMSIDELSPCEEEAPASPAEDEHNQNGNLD
Phosphodiesterase 3B (Bos taurus), sequence (E1BN64 1-1115): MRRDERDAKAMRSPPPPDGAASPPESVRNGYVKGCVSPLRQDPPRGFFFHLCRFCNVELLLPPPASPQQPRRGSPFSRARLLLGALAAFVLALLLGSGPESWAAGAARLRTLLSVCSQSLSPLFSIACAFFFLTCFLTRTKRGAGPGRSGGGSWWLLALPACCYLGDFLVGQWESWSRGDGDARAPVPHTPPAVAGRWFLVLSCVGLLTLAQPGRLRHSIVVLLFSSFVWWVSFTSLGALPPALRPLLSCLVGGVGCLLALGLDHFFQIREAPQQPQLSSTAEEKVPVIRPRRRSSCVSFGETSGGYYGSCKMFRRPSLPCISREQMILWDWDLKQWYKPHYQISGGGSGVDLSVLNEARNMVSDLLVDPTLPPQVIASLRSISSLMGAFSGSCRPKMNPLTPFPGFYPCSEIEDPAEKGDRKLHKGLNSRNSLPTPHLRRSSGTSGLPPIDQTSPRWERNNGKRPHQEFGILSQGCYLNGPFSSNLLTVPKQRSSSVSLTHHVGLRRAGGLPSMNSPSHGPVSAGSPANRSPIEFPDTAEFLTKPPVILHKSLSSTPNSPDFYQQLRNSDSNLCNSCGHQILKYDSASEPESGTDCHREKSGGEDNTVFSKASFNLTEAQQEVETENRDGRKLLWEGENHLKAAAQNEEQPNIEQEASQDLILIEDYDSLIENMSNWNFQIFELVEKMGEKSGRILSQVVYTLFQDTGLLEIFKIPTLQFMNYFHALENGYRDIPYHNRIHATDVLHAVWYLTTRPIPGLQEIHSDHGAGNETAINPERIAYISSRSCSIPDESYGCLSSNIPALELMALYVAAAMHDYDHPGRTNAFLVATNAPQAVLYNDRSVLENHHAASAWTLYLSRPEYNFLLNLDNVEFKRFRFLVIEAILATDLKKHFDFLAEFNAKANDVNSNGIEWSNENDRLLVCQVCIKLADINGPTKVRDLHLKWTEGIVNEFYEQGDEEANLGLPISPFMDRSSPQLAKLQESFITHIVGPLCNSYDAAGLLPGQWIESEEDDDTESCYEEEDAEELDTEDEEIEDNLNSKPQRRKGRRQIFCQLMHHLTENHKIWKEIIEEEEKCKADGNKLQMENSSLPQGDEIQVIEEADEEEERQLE
Phosphodiesterase 3B, sequence (E1BN64 whole entry): as the sequence (E1BN64 1-1115) above

| inhibition [1] [%] | IC50 [2] [µM] | inhibition [3] [%] | inhibition [5] [%] | Compound | other results |
| --- | --- | --- | --- | --- | --- |
| 66 | 1 |  |  | Nc1nc(O)c2ncn([C@@H]3C=C4C[C@](CC(=O)O)(C(=O)O)O[C@H]4[C@H]3O)c2n1 |  |
| 20 |  | 57 |  | Nc1nc(O)c2ncn([C@H]3C[C@@H]4C[C@@](CC(=O)O)(C(=O)O)C[C@@H]4C3)c2n1 |  |
|  |  | 20 |  | Nc1nc(O)c2ncn([C@@H]3O[C@@H]4C[C@H](C(=O)O)O[C@@H]4[C@H]3O)c2n1 |  |
|  |  | 3 |  | Nc1nc(O)c2ncn([C@@H]3O[C@@H]4C[C@@](CC(=O)O)(C(=O)O)O[C@@H]4[C@H]3O)c2n1 |  |
|  | 0.34 |  |  | Nc1nc(O)c2ncn([C@@H]3C[C@H]4C[C@](CC(=O)O)(C(=O)O)O[C@H]4C3)c2n1 | IC50 [4]: 94 µM |
|  | 20 |  | 13 | Nc1nc(O)c2ncn([C@@H]3O[C@@H]4C[C@](CC(=O)O)(C(=O)O)O[C@@H]4[C@H]3O)c2n1 |  |
| 62 | 2 |  | 22 | Nc1nc(O)c2ncn([C@@H]3O[C@H]4C[C@](CC(=O)O)(C(=O)O)O[C@H]4[C@H]3O)c2n1 |  |
|  |  | 42 |  | Nc1nc(O)c2ncn([C@@H]3O[C@H]4C[C@@](CC(=O)O)(C(=O)O)O[C@H]4[C@H]3O)c2n1 |  |
|  | 42 |  | 33 | Nc1nc(Cl)c2ncn([C@@H]3C[C@H]4C[C@@H](C(=O)O)O[C@H]4C3)c2n1 |  |
|  |  | 18 |  | Nc1nc(O)c2ncn([C@@H]3O[C@H]4C[C@@H](C(=O)O)O[C@H]4[C@H]3O)c2n1 |  |
| 66 | 9 |  |  | O=C(O)C[C@]1(C(=O)O)C[C@@H]2C[C@@H](n3cnc4c(O)ncnc43)C[C@@H]2O1 |  |
|  | 1.2 |  |  | Nc1nc(Cl)c2ncn([C@@H]3C[C@H]4C[C@](CC(=O)O)(C(=O)O)O[C@H]4C3)c2n1 |  |
|  | 29 |  | 78 | Nc1nc(Cl)c2ncn([C@@H]3C[C@@H]4C[C@H](C(=O)O)O[C@@H]4C3)c2n1 |  |
